Hits are enriched below; roughly 2.9% of the tested compounds scored in any of these assays.
Apaf-1 inh: inhibitors of human Apaf-1 apoptosome, primary screen, biochemical, DEVD-Rh110 fluorescence, uHTS | inhibition, % at 20 µM | reconstituted apoptosome caspase-3 activity | 0.71% of 330,000 active; active means inhibition of at least 40% at 20 µM;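 further: plate controls were DMSO wells for no effect and DEVD-CHO caspase inhibitor wells for full effect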
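Assay system: Apoptosome proteins | Medium: pH 7.5 Hepes buffer with CHAPS, BSA, DTT | Also added: Cytochrome c and DEVD-Rh110 substrate | Times: 30 min plus 50 min, RT | Detection: Rhodamine 110 fluorescence at Ex 480/Em 540 nm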
MEKK2wt PB1 HTS: modulators of MEK5 binding to wildtype MEKK2, primary screen, biochemical, multiplex bead flow cytometry, Alexa488-MEK5 | Mitogen-activated protein kinase kinase kinase 2 (Homo sapiens), Q9Y2U5 | Alexa488-MEK5 binding to MEKK2 WT; actives lie on both sides | binding response (% of control), % at 10 µM | 1.1% of 290,000 active | AID 1531, 2009; in the data active means binding response below about 67% or above about 130%; inconclusive means no clear call, values can overlap the other calls; inactive means in between
UBC13 inh: UBC13 polyubiquitin chain formation inhibitors, primary screen, biochemical, TR-FRET, uHTS | inhibition, % at 20 µM | AID 485273, 2010 | 0.47% of 330,000 active; in the data active means inhibition above about 45%, passing the limit was not always enough; inconclusive means no clear call, values can overlap the other calls
MEKK3 PB1 HTS: modulators of MEKK3-MEK5 PB1 binding, primary screen, biochemical, wildtype MEKK3, multiplex bead flow cytometry, Alexa488-MEK5; binding response (% of control), % at 10 µM; bead-based flow cytometry, Alexa488-MEK5 binding to MEKK3; actives lie on both sides; 0 = blocked by unlabeled MEK5, 100 = vehicle; 1.4% of 290,000 active; Mitogen-activated protein kinase kinase kinase 3 (Homo sapiens), Q99759;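 active means binding response more than 3 SD above or below the average of its plate-row segment, actives on both sides; inconclusive means wells at one plate position flagged as instrument error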;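 further: Alexa488 bead fluorescence after subtracting the streptavidin-only scavenger bead signal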
Target sequence (Q99759 whole entry, looked up): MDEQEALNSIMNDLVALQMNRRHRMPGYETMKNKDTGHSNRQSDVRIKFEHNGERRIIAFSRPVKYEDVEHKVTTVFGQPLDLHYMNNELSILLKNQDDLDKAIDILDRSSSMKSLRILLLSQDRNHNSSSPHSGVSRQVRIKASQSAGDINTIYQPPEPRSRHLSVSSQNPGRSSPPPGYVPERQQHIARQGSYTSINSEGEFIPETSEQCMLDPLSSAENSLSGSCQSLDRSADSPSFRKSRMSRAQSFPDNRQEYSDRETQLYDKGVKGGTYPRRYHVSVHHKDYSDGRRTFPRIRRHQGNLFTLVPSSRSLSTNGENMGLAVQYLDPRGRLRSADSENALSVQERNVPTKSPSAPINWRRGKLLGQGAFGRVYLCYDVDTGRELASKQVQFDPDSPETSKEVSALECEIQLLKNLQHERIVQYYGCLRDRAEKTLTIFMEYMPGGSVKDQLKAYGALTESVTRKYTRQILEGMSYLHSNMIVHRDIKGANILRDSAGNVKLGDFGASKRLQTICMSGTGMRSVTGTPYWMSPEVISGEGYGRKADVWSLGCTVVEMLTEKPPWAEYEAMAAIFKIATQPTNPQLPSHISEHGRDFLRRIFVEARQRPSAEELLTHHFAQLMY
MEKK2 mut-MEK5: MEK5 binding signal on mutant MEKK2 PB1, primary screen, biochemical, multiplex bead flow cytometry, Alexa488-MEK5. Alexa488-MEK5 binding to MEKK2 mutant. percent response, % at 10 µM. 0.35% of 290,000 active; in the data active means percent response above about 24%, passing the limit was not always enough
MEKK2wt confirm: modulators of MEK5 binding to wildtype MEKK2, confirmation, biochemical, single concentration, multiplex bead flow cytometry | 2.4% of 5,900 active | Alexa488-MEK5 binding to MEKK2 WT; actives lie on both sides | binding response (% of control), % at 10 µM | shares compounds with MEKK3 PB1 HTS; in the data active means binding response below about 16% or above about 210%; inactive means in between
MEKK2mut confirm: mutant MEKK2 PB1-MEK5 binding signal retest – biochemical, single concentration, multiplex bead flow cytometry, confirmation; shares compounds with MEKK3 PB1 HTS; Alexa488-MEK5 binding to MEKK2 mutant; percent response, % at 10 µM; 2% of 5,900 active; AID 1893, 2009; in the data active means percent response mostly above about 71%, no sharp cut-off; inactive means mostly below about 38%;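 further: higher means compound restores mutant binding toward wildtype level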
MEKK3-MEK5 inh: MEKK3 wild-type PB1 binding to MEK5, inhibitors, confirmation, biochemical, bead multiplex flow cytometry, single concentration, wildtype | Alexa488-MEK5 binding to MEKK3; stronger effect = lower value | AID 1894, 2009 | 1.8% of 5,900 active | binding response (% of control), % at 10 µM | shares compounds with MEKK3 PB1 HTS;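 active means binding response below 72% of control, or above a set upper limit, though filed actives all read lower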;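 further: 100% = DMSO only wells and 0% = binding blocked by excess unlabeled MEK5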
Starred values were filed as active, the others as inactive; ? = inconclusive; . = not tested or not shown; [ ] = another dose, or the depositor's remark.

SMILES	Apaf-1 inh	MEKK2wt PB1 HTS	UBC13 inh	MEKK3 PB1 HTS	MEKK2 mut-MEK5	MEKK2wt confirm	MEKK2mut confirm	MEKK3-MEK5 inh
COc1ccc(-c2noc(CCC(=O)N3CCN(c4ccc(C(F)(F)F)cc4)CC3)n2)cc1	17	.	.	.	.	.	.	.
O=C(COc1coc(CN2CCc3ccccc3C2)cc1=O)Nc1ccc(F)cc1F	5	.	-1	.	.	.	.	.
Cc1onc(-c2c(Cl)cccc2Cl)c1C(=O)Nc1ccc(N2CCOCC2)cc1	6	92	-5	91	-8	.	.	.
Cc1cc(C(=O)CSc2nc3ccccc3c(=O)[nH]2)c(C)n1CC1CCCO1 (stereo not given)	2	91	-7	99	-7	.	.	.
Cc1ccc(NC(=O)CCNS(=O)(=O)c2ccccc2)c(C(=O)c2ccccc2)c1	3	110	-7	138*	1	100	2	104
Cc1ccc(-c2nnn(CC(=O)NC3CCN(Cc4ccccc4)CC3)n2)cc1	10	111	29	71*[inhibitor]	1	110	0	105
COc1ccc(NC(=O)CSCC(=O)N2CCN(C(=O)c3ccco3)CC2)cc1	-6	.	-3	.	.	.	.	.
CCOC(=O)N1CCN(S(=O)(=O)c2cc([N+](=O)[O-])c(C)cc2C)CC1	4	104	-2	100	2	.	.	.
COc1ccc2ccccc2c1-c1sc(Nc2ccccc2)n[n+]1-c1ccc(F)cc1	33	155*	36	110	43*	169	39	106
Cc1cc(C)n(-c2nnc(C)n2/N=C/c2ccco2)n1	0	93	2	104	-1	.	.	.
CCN(CC)c1ccc(/C=C(\C#N)C(N)=O)cc1	.	97	.	103	-6	.	.	.
Oc1ccc(Cl)cc1/C=C/c1ccc2cccc(O)c2n1	18	119	-38	128*	0	94	-8	103
O=C(/C=C/c1ccc(N2CCC(c3ccccc3)=N2)cc1)c1ccccc1	18	.	-39	78	281*	94	-50	78
Cn1ncc2c(Nc3ccc4ccccc4c3)ncnc21	11	19*[inhibitor]	-4	14*[inhibitor]	-29	102	-3	100
O=C(NC(N1CCOCC1)C(Cl)(Cl)Cl)c1ccccc1Cl (stereo not given)	-7	55*[inhibitor]	3	84	-6	106	8	107
CCN(CC)S(=O)(=O)c1ccc(NC(=O)c2cccc3c2C(=O)N(CCOC)C3)cc1	16	108	8	132*	0	102	-5	101
CCOC(=O)c1c(C)[nH]c(C(=O)COC(=O)COc2ccccc2C=O)c1C	5	91	-9	70*[inhibitor]	-2	98	2	101
COc1cccc(/C=N/n2c(CO)nc3ccccc32)c1OC	5	77	-9	71*[inhibitor]	-8	106	5	103
CCCCC(CC)Cn1c(O)c(/C=C2\C=NN=C2c2ccccc2)sc1=S (stereo not given)	3	103	-8	136*	0	108	-1	102
CN(CC(=O)Nc1ccc(Cl)c(C(F)(F)F)c1)C(=O)c1cccc(N2C(=O)CCC2=O)c1	6	.	7	.	.	.	.	.
COc1ccc(Cc2nnc(SCC(=O)NCCc3ccccc3)o2)cc1	-5	93	4	98	1	.	.	.

Compound activity: PubChem BioAssay, several laboratories
